Laboratory results: ChEMBL document CHEMBL3526048, “In vitro metabolism of rivoglitazone, a novel peroxisome proliferator-activated receptor γ agonist, in rat, monkey, and human liver microsomes and freshly isolated hepatocytes” (Drug Metab Dispos, 2011)

What was measured:
[1] = biological target: Cytochrome P450 3A4 (Homo sapiens, UniProt P08684); assay: Activity of human CYP3A4 expressed in microsomes isolated from baculovirus infected insect cell assessed as enzyme-mediated 3-(4-((6-methoxy-1-methyl-1H-benzo[d]imidazol-2-yl)methoxy)phenyl)-2-(methylthio)propanamide formation at 20 uM after 2 hrs by radio-HPLC/LC-MS/MS analysis in presence of NADPH-generating system/SAM; assay type: ADME
Chain of Cytochrome P450 3A4 (P08684 whole entry): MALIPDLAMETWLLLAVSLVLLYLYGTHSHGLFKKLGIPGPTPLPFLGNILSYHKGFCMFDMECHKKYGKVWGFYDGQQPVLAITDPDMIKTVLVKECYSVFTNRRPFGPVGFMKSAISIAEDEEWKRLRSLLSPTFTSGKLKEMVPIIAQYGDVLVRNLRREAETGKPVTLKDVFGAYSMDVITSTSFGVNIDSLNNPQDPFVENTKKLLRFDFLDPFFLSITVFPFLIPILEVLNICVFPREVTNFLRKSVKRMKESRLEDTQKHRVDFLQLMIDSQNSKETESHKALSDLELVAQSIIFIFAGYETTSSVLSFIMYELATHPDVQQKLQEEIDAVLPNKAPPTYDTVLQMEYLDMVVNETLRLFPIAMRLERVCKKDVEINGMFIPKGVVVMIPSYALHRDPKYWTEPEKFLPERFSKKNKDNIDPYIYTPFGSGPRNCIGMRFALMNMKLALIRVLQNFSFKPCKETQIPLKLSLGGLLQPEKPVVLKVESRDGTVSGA

[2] = biological target: T1, Cytochrome P450 3A5 (Homo sapiens, UniProt P20815); assay: Activity of human CYP3A5 expressed in microsomes isolated from baculovirus infected insect cell assessed as enzyme-mediated 2-mercapto-3-(4-((6-methoxy-1-methyl-1H-benzo[d]imidazol-2-yl)methoxy)phenyl)propanamide formation at 20 uM after 2 hrs by radio-HPLC/LC-MS/MS analysis in presence of NADPH-generating system and NADPH-generating system/SAM; assay type: ADME
T1 sequence (P20815 whole entry): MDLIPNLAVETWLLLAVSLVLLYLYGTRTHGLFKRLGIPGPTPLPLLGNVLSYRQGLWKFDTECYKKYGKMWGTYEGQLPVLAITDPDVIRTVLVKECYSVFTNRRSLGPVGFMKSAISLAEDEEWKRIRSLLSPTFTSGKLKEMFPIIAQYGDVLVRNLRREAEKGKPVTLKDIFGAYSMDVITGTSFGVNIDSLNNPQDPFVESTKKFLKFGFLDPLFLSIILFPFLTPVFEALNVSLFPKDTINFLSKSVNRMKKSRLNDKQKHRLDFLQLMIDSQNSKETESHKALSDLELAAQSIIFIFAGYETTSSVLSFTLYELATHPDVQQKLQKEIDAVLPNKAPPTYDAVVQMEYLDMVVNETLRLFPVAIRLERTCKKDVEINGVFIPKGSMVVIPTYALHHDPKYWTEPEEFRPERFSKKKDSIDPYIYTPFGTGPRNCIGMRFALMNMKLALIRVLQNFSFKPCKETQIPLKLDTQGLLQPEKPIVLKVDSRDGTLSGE
Outline: (§1)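 cDNA-expressed human CYP3A5 in baculovirus-insect-cell microsomes (1 mg/ml protein) was incubated with [¹⁴C]rivoglitazone (20 μM) in 50 mM potassium phosphate (pH 7.4) or 100 mM Tris-HCl (pH 7.5). NADPH-generating system: 2 mM NADP⁺, 20 mM glucose 6-phosphate, 2 units/ml G6PDH, 10 mM MgCl₂. Incubation ran 2 h at 37°C with shaking; insect-cell control supersomes served as control. Acetonitrile stop, supernatant concentrated, then radio-HPLC, LC-MS and LC-MS/MS.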

[3] = Drug metabolism in human hepatocytes assessed as formation of 2-mercapto-3-(4-((6-methoxy-1-methyl-1H-benzo[d]imidazol-2-yl)methoxy)phenyl)propanoic acid at 30 uM after 3 hrs by radio-HPLC/LC-MS/MS analysis in presence of UDPGA, UDPGA/SAM and NADPH-generating system; assay type: ADME, cell-based, Hepatocyte
[4] = Drug metabolism in rat hepatocytes assessed as formation of 5-(4-((6-methoxy-1H-benzo[d]imidazol-2-yl)methoxy)benzyl)thiazolidine-2,4-dione at 30 uM after 3 hrs by radio-HPLC/LC-MS/MS analysis in presence of NADPH-generating system and NADPH-generating system/SAM; assay type: ADME, cell-based, Hepatocyte
[5] = tested on: Liver microsome; assay: Drug metabolism in Sprague-Dawley rat liver microsomes assessed as formation of 2-((4-((2,4-dioxothiazolidin-5-yl)methyl)phenoxy)methyl)-1-methyl-1H-benzo[d]imidazol-6-yl hydrogen sulfate at 20 uM by radio-HPLC/LC-MS/MS analysis; assay type: ADME
[6] = biological target: T2, Cytochrome P450 2C8 (Homo sapiens, UniProt P10632); assay: Activity of human CYP2C8 expressed in microsomes isolated from baculovirus infected insect cell assessed as enzyme-mediated 5-(4-((6-methoxy-1H-benzo[d]imidazol-2-yl)methoxy)benzyl)thiazolidine-2,4-dione formation at 20 uM after 2 hrs by radio-HPLC/LC-MS/MS analysis in presence of NADPH-generating system and NADPH-generating system/SAM; assay type: ADME
T2 sequence (P10632 whole entry): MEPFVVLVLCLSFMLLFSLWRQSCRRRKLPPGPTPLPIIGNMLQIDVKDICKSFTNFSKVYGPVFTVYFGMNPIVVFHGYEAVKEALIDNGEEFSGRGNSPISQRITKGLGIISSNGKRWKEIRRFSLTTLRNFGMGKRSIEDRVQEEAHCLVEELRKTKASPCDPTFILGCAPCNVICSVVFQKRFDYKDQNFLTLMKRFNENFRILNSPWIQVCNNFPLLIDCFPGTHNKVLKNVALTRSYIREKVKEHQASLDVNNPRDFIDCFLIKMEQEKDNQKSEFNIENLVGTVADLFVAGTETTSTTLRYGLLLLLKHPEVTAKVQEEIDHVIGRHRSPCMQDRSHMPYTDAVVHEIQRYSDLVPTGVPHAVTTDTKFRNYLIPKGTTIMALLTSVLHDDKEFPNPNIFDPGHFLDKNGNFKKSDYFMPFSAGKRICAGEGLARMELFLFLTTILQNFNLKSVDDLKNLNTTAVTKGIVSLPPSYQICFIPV
Outline: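 Baculovirus/insect-cell microsomes expressing single human CYPs, 1 mg/ml protein, with 50 mM potassium phosphate (pH 7.4) or 100 mM Tris-HCl (pH 7.5). NADPH-generating system: 2 mM NADP⁺, 20 mM glucose 6-phosphate, 2 units/ml G6PDH, 10 mM MgCl₂. [¹⁴C]rivoglitazone at 20 μM, 2 h at 37°C with shaking. Control used insect-cell control supersomes. Stopped with acetonitrile; supernatant concentrated under nitrogen; metabolites analysed by radio-HPLC, LC-MS and LC-MS/MS.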

[7] = biological target: T1, Cytochrome P450 3A5; assay: (§2) Activity of human CYP3A5 expressed in microsomes isolated from baculovirus infected insect cell assessed as enzyme-mediated 3-(4-((6-methoxy-1-methyl-1H-benzo[d]imidazol-2-yl)methoxy)phenyl)-2-(methylthio)propanoic acid formation at 20 uM after 2 hrs by radio-HPLC/LC-MS/MS analysis in presence of NADPH-generating system/SAM and UDPGA/SAM; assay type: ADME; outline: as §1
[8] = Drug metabolism in cynomolgus monkey liver microsomes assessed as formation of 3-(4-((6-methoxy-1-methyl-1H-benzo[d]imidazol-2-yl)methoxy)phenyl)-2-(methylthio)propanoic acid at 20 uM after 2 to 4 hrs by radio-HPLC/LC-MS/MS analysis in presence of NADPH-generating system/SAM and UDPGA/SAM; assay type: ADME, Macaca fascicularis
[9] = biological target: T3, UDP-glucuronosyltransferase 1A10 (Homo sapiens, UniProt Q9HAW8); assay: Activity of human UGT1A10 expressed in microsomes isolated from baculovirus infected insect cell assessed as enzyme-mediated 2-mercapto-3-(4-((6-methoxy-1-methyl-1H-benzo[d]imidazol-2-yl)methoxy)phenyl)propanoic acid formation at 20 uM after 4 hrs by radio-HPLC/LC-MS/MS analysis in presence of UDPGA; assay type: ADME
T3 sequence (Q9HAW8 whole entry): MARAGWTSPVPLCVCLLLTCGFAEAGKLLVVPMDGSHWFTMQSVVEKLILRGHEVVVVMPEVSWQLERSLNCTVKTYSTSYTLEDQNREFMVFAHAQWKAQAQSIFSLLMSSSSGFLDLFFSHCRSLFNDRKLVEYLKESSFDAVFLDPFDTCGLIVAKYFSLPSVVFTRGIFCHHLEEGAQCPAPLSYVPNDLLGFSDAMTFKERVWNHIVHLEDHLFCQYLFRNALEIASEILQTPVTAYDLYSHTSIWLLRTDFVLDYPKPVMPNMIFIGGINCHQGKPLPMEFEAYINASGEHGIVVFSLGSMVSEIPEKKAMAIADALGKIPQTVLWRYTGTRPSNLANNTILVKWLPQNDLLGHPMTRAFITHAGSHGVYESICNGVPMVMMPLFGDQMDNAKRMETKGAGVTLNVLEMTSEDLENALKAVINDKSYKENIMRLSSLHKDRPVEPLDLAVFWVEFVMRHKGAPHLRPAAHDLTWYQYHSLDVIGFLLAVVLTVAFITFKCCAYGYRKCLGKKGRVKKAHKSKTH
Outline: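 Alamethicin (50 μg/mg protein, 15 min on ice) pretreated expressed human UGT microsomes (1 mg/ml protein) from baculovirus-infected insect cells. Incubation with [¹⁴C]rivoglitazone (20 μM) in 100 mM Tris-HCl (pH 7.5) with 10 mM MgCl₂, started by 5 mM UDPGA, 4 h at 37°C with shaking. UGT insect-cell control supersomes were run alongside. Acetonitrile stop, concentrated supernatant analysed by radio-HPLC, LC-MS and LC-MS/MS.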

[10] = biological target: Cytochrome P450 2D6 (Homo sapiens, UniProt P10635); assay: as §2, with “CYP2D6” for “CYP3A5”; assay type: ADME
Chain of Cytochrome P450 2D6 (P10635 whole entry): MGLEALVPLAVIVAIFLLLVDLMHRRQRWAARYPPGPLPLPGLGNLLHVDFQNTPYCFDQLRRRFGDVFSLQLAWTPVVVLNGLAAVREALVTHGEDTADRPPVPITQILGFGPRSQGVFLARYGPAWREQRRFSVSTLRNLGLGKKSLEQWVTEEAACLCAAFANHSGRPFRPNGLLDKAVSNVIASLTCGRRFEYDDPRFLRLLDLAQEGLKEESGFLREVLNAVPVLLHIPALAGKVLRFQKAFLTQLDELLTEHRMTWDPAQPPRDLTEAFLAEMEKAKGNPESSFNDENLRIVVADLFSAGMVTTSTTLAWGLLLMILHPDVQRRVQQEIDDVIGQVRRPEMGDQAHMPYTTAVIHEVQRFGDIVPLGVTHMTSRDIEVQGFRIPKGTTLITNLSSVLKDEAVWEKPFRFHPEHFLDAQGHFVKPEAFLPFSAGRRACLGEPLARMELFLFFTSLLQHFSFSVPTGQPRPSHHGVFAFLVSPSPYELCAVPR

- Drug metabolism [1]: metabolite_not_detected
- Drug metabolism [2]: metabolite_detected
- Drug metabolism [3]: metabolite_not_detected
- Drug metabolism [4]: metabolite_detected
- Drug metabolism [5]: metabolite_not_detected
- Drug metabolism [6]: metabolite_detected
- Drug metabolism [7]: metabolite_not_detected
- Drug metabolism [8]: metabolite_detected
- Drug metabolism [9]: metabolite_not_detected
- Drug metabolism [10]: metabolite_not_detected
SMILES: COc1ccc2nc(COc3ccc(C[14CH]4SC(=O)NC4=O)cc3)n(C)c2c1.Cl (racemic)
